The results in this text go back to ChEMBL document CHEMBL4513216, “Probing the Open Global Health Chemical Diversity Library for Multistage-Active Starting Points for Next-Generation Antimalarials” (ACS Infect Dis, 2020).

This data set is described as follows: Toxicity liver stage against HepG2, at 10uM. Also noted: test concentration 10 uM, cell line HepG2-A16-CD81EGFP. Conditions: human, HepG2-A16-CD81EGFP cells; read-out: INHIBITION
It counts as cell-based. Summed up: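 Uninfected HepG2-A16-CD81EGFP cells, 3 × 10^3 per well, 1536-well, plated on prespotted compound at 10 μM final, parasite-free screening media added to match infected plates; puromycin 10 μM positive, DMSO 0.5% negative; run in parallel with 48 h PbLuc assay at 37 °C, 5% CO2; viability by CellTiter-Glo luminescence, normalized to controls.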

With `CNc1nc(C2CCCCN2C(=O)C(C)(C)OC)nc2c1CN(C)CC2` (configuration not stated), the cytotoxicity at 10 µM was -6.61%. As to `CCc1nc(CCNc2ncccc2S(N)(=O)=O)sc1C`, the cytotoxicity at 10 µM was -3.23%. Then `c1cnnc(N2CCCC(NCc3nnc(-c4ccco4)o3)C2)c1` (configuration not stated), with -0.986%; and `Cc1cc(C)n(CC(C)CNC(=O)NCc2csc(C)n2)n1` (configuration not stated), with 11%; and `COc1cc(-c2nc3c([nH]2)CCCNC3=O)ccc1OC(C)C`, with 13.3%. To `CS(=O)(=O)N1CCC(N2CCCC2c2ccccn2)CC1` (configuration not stated) belongs -7.65%; to `Cc1ccccc1C(=O)N1CC[C@@H](N(C)C)[C@@H]1Cc1cnn(C)c1`, -71%. Then `CN(CCc1ccccc1)Cc1cnc(C2(C)CCCCO2)nc1` (configuration not stated), with 1.99%. For the compound `CC(C)(C(=O)NCc1ccccc1F)n1cc(Br)cn1`, the cytotoxicity at 10 µM turned out to be 0.296%. Then `Cc1ccsc1[C@@H]1CCN(C(=O)CCc2nc3ccccc3[nH]2)C[C@H]1O`, with -1.67%. To `C[C@@H](NC(=O)c1cccnc1)c1onc(-c2ccccc2)c1C(=O)O` belongs 10.1%; to `CN(Cc1ccco1)[C@@H]1CN(Cc2cccs2)C[C@@H]2CCCO[C@@H]21`, 3.65%; to `COC(=O)C1CCCN1C(=O)c1ccc(-n2nc(C)cc2C)cc1` (configuration not stated), -10.5%. Take `Cc1nn(C)cc1C(=O)N1CCCN(C2Cc3ccccc3C2)CC1`: the cytotoxicity at 10 µM was -3.16%.

With `Cn1c(CN2CCCCC2)nnc1C1CCCN(c2ccncc2F)C1` (configuration not stated), the cytotoxicity at 10 µM is -0.37%. Turning to `O=C(CSc1ccccc1Cl)NS(=O)(=O)c1ccc2c(c1)OCCO2`, the cytotoxicity at 10 µM was -10.7%. Turning to `CCc1ccc(C(=O)N2CCCC(CNS(C)(=O)=O)C2)o1` (configuration not stated), the cytotoxicity at 10 µM was -19.7%. To `CN(Cc1ccncc1)C(CO)c1cccc(F)c1` (configuration not stated) belongs 2.35%; to `COCCN1CCC2(CCC(=O)N2Cc2csc(C)n2)CC1`, 2.22%. Take `Cc1ccc2c(n1)N(CC1CC1)CCN(C(=O)NC1CC1)C2`: the cytotoxicity at 10 µM was -3.09%. On to `COc1ccsc1C(=O)N1CCCN(Cc2cscn2)CC1`, for which the cytotoxicity at 10 µM was -9.12%. With `O=C(Cc1ccc2c(c1)OCO2)N1CCCN(c2ccccc2)CC1`, the cytotoxicity at 10 µM is -2.84%. To `Cc1n[nH]c(SCC(=O)NC(c2ccccn2)C(C)C)n1` (configuration not stated) belongs -2.62%; to `CSCc1noc(CNS(=O)(=O)c2cccc(C(=O)NC3CC3)c2)n1`, -2.51%. Then `CCC[C@@H]1CN(C(=O)c2ccccc2-c2ccccc2)C[C@H]1N(C)C`, with 2.16%; and `Cc1cc2c(=O)n3c(nc2s1)CCN(C(=O)c1c(C)noc1C)CC3`, with 17.7%.

Consider `NC(=O)C(NC(=O)c1cc(Cl)c[nH]1)c1ccccc1` (configuration not stated), for which the cytotoxicity at 10 µM was -0.589%. Then `CCC(NC1CCN(S(C)(=O)=O)CC1)c1cccs1` (configuration not stated), with 0.125%. Then `OC(COc1ccc(F)cc1)CN1CCC(Cn2cccn2)CC1` (configuration not stated), with -9.07%; and `CC(=O)N1CC2(CCCC2)c2ccccc21`, with 0.83%. To `Cc1ccc2c(c1)C(NCc1nnc3n1CCCCC3)CCCO2` (configuration not stated) belongs -3.39%.

Turning to `COc1ccc(C(=O)NCCNC(=O)c2scnc2Cl)cc1`, the cytotoxicity at 10 µM was -16.8%. Then `Cc1noc(C)c1CN1CCN(Cc2nccn2C)CC1`, with -4.93%; and `Cc1nn(C)c2nc(N(CCN(C)C)CC3CCCO3)sc12` (configuration not stated), with -4.62%; and `CCc1nc(CN(C(C)=O)C2CCN(CCc3ccccn3)C2)no1` (configuration not stated), with -11.6%. On to `CC(=O)c1cc(CN2CCCCC2c2nc3cc(F)ccc3[nH]2)cs1` (configuration not stated), for which the cytotoxicity at 10 µM is -1.08%. As to `CCN1CCc2[nH]cnc2C12CCN(C(=O)CCc1cccs1)CC2`, the cytotoxicity at 10 µM worked out at 0.688%. In the case of `COc1ccccc1OC1CCN(c2nccc(N)n2)CC1`, the cytotoxicity at 10 µM came to 9.28%.

Consider `CC(C)N(CCS(C)(=O)=O)Cc1csc(Cc2ccc(Cl)cc2)n1`, for which the cytotoxicity at 10 µM was -40.6%.

As for `COc1ccc(CNCC2CN(C3CC3)CCO2)cc1OC` (configuration not stated), the cytotoxicity at 10 µM was -17%. Then `CCc1nccn1C1CCCN(C(=O)c2ccn(-c3ccccc3)n2)C1` (configuration not stated), with 5.84%.

Turning to `COc1ccc(CN2Cc3nnn(C)c3C(COCCN(C)C)C2)cc1` (configuration not stated), the cytotoxicity at 10 µM is 5.26%. To `O=S(=O)(Cc1cccc(F)c1)Nc1cc(Cl)ccn1` belongs -8.69%.

For `CN1CCOC(C(=O)N2CCOC3(CCCC3)C2)C1` (configuration not stated), the cytotoxicity at 10 µM is 7.28%. To `CCCN(Cc1nc(-c2ccoc2)oc1C)CC1CCCO1` (configuration not stated) belongs 2.4%.

For the compound `CC(C)c1nccn1C1CCCN(C(=O)CCNS(C)(=O)=O)C1` (configuration not stated), the cytotoxicity at 10 µM was -3.71%. To `CN(C)c1cc(CNC(=O)C2COc3ccccc3O2)ccn1` (configuration not stated) belongs 2.5%; to `Cc1cn2c(n1)CCC(NC(=O)c1csc(C(C)C)n1)C2` (configuration not stated), -16.4%; to `CCNc1ncc(C(=O)N(C)Cc2nc3ccccc3n2C)cn1`, 6.09%. Then `Cc1cccc(OCCC(=O)N2CCCN(CC(N)=O)CC2)c1C`, with -7.28%. Then `Cc1cc(CN(C)C(=O)Nc2cnc3c(c2)c(C)nn3C)no1`, with 3.77%; and `Cc1cccc(-c2noc(CN3CCOCC3C)n2)c1` (configuration not stated), with -11.9%. Regarding `Cn1ccnc1COc1ccc(COC(=O)C2CCCO2)cc1` (configuration not stated), the cytotoxicity at 10 µM is -1.39%. Take `CN(C)C1COC2(CCN(C(=O)c3cccc(Cl)c3)CC2)C1` (configuration not stated): the cytotoxicity at 10 µM was -7.81%. To `CCC(C)(C)NCc1nc(C(C)(C)NC(=O)OC(C)(C)C)no1` belongs 2.35%; to `O=C(O)CN1CCc2onc(C(c3ccccc3)c3ccccc3)c2C1`, -0.849%; to `CCOC(=O)N1CCN(c2nc(N)c3ccccc3n2)CC1`, -5.52%. Turning to `CNc1snc(C)c1C(=O)N1CCCC(n2ccnc2C)C1` (configuration not stated), the cytotoxicity at 10 µM was -14.1%. To `CS(=O)(=O)CCN(CCCO)C1CCc2ccccc21` (configuration not stated) belongs 7.37%. For the compound `COc1ccccc1OC1CCN(Cc2cnc(N(C)C)nc2)CC1`, the cytotoxicity at 10 µM is -10.9%.

Consider `CC(C)c1noc(C(C)N2CCN(Cc3nnc(C4CC4)o3)CC2)n1` (configuration not stated), for which the cytotoxicity at 10 µM was -11.9%. To `Cc1cc(NC(=O)c2ccc(F)cc2Br)n(C)n1` belongs -3.12%.

Turning to `CC(=O)Nc1ncc(S(=O)(=O)Nc2cccc(F)c2)s1`, the cytotoxicity at 10 µM was found to be 2.93%. As to `CCc1nc2n(n1)CC(Nc1ccnc(-c3ccccc3)n1)CC2` (configuration not stated), the cytotoxicity at 10 µM was -11.7%.

As to `CC(=O)Nc1ccc(-c2ccccc2NC(=O)CN)cc1`, the cytotoxicity at 10 µM is 2.83%. Then `CN(Cc1cccs1)S(=O)(=O)c1ccc(C(F)(F)F)nc1`, with -5.68%; and `O=C(COc1coc(CN2CCCCC2)cc1=O)Nc1ccccc1Cl`, with 3.72%; and `CCS(=O)(=O)CC(=O)NC(C)c1ccc(OCCC(C)C)cc1` (configuration not stated), with 5.61%. Then `COc1c(Br)cc(Br)cc1CNC(C)Cn1cccn1` (configuration not stated), with 3.64%; and `O=C(c1cnccn1)N1C[C@@H]2CN(Cc3cccnc3)CCO[C@@H]2C1`, with 2.89%; and `O=S(=O)(CC1CCCN1S(=O)(=O)c1cccnc1)c1ccccc1` (configuration not stated), with -4.31%. To `Cn1cc(N2C[C@@H]3CN(S(=O)(=O)C4CC4)C[C@@H]3C2=O)cn1` belongs 1.86%; to `FC(F)(F)C1CCCn2c(CNCc3ccco3)nnc21` (configuration not stated), -9.5%; to `Cc1ccc(-c2nc(CN3CCCC3Cn3cncn3)cs2)o1` (configuration not stated), -7.88%. `CCC1(O)CCCN(c2ncnc3c2c(C)nn3C)C1` (configuration not stated): the cytotoxicity at 10 µM came out at 2.14%.

Take `CC1CN(c2ccccc2Cl)C(=O)CN1C(=O)c1c[nH]c(=O)c(Cl)c1` (configuration not stated): the cytotoxicity at 10 µM turned out to be 0.345%. `CCn1cnnc1CNC(=O)Cc1ccc2c(c1)OCCO2`: the cytotoxicity at 10 µM was -3.27%.

For `Cc1cc(C)nc(N2CCc3ccc(OC(F)F)cc3C2)n1`, the cytotoxicity at 10 µM amounted to 2.68%.

Take `Cc1ncc2c(n1)CN(Cc1ncc(C(C)(C)C)o1)CC2`: the cytotoxicity at 10 µM is 0.96%. Then `Cc1ccc(F)cc1C(=O)N1C[C@@H](CN2CCOCC2)[C@@H](CO)C1`, with -6.2%. To `O=C(NCCc1noc(-c2ccccn2)n1)NCC1CCCC1` belongs 0.321%. To `Cc1cc(C2CCCN(CCCS(C)(=O)=O)C2)n[nH]1` (configuration not stated) belongs -13.2%.

On to `O=C1CC(c2ccccc2)C2(CCN(Cc3ccncc3)CC2)N1` (configuration not stated), for which the cytotoxicity at 10 µM was -4.72%. Consider `Clc1snnc1CN1CCOC(CNc2cccnn2)C1` (configuration not stated), for which the cytotoxicity at 10 µM was -11%.

Turning to `Cc1nc(CNC(=O)Cn2nc(-c3ccc(F)cc3)oc2=O)cs1`, the cytotoxicity at 10 µM turned out to be 1.12%. To `COc1cccc(S(=O)(=O)NC(=O)C2CC(c3ccccc3)=NO2)c1` (configuration not stated) belongs 3.73%; to `O=C(Cc1cccc(F)c1F)NS(=O)(=O)c1ccc(Cl)cc1F`, -6.11%; to `Cc1nn(C)cc1CN1CCCC1c1cccc(Nc2nccs2)n1` (configuration not stated), 4.25%. To `C[C@]1(O)CN(Cc2cscn2)CC[C@@H]1Oc1cccc(F)c1` belongs 7.08%. Then `Cn1cnc2c1CCN(Cc1nc(Cc3ccccc3)no1)C2`, with -7.99%. In the case of `COc1cc2c(nn1)CCN(Cc1ncc(C(C)(C)C)o1)C2`, the cytotoxicity at 10 µM was -6.44%. Then `CC(C)(O)CCc1ccc(C(=O)NCCC2CCOC2)cc1` (configuration not stated), with 0.824%; and `Cc1ccccc1-c1ncc(CNCc2csc(C(C)C)n2)s1`, with 0.264%; and `CC(=O)N1CC(C(=O)NC(C)c2cnn(C)c2C)C1` (configuration not stated), with 4.65%. To `O=C(c1cccs1)N1CCC(O)(CN2CCc3ccccc3C2)C1` (configuration not stated) belongs 1.49%; to `CN(C)Cc1cc(=O)n2c(n1)CN(CC1CCOCC1)CCC2`, 6.37%. To `O=C(OCc1ccccc1)N1CC[C@H]2CC(CO)O[C@@H]2C1` (some centres not stated) belongs -97.7%.
